Consider 4 molecules from article PMC8811894 (ACS Omega, 2022).

In data set [1] the test system is A549 human lung epithelial carcinoma cells. The data set can be described thus: MTT cell toxicity assay. The class given is cell-based. The note with it: Homo sapiens, A549, 72 h, read-out: cancer cell growth inhibition, GI50. An outline of the steps:
(§1)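 Cells were seeded at 5 × 10^3/well in medium with 10% FBS and kept at 37 °C, 5% CO2. Media: DMEM for A549 and A375; EMEM for DU145; F-12K for PC-3; McCoy's 5a for HCT-116 and SK-OV-3; RPMI-1640 + insulin 0.2 Units/mL for T-47D. Test compound came from DMSO stocks, with tubercidin as positive control. MTT at 0.5 mg/mL final was added for 2–3 h at 37 °C, then absorbance read at 570 nm. Three repeats; GI50 from sigmoidal fit.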
(In general: Tetrazolium assays rely on reduction of a dye to a coloured formazan, in cell work by metabolically active cells.)

The subject of data set [2] is HCT-116 human colon epithelial colorectal carcinoma cells. The data set can be described thus: MTT cell toxicity assay. The class given is cell-based. The note with it: Homo sapiens, HCT-116, 72 h, read-out: cancer cell growth inhibition, GI50. An outline of the steps:
as §1

For data set [3], the system named is A375 human skin epithelial malignant melanoma cells. The data set is described as follows: MTT cell toxicity assay. The class given is cell-based. The note with it: Homo sapiens, A-375, 72 h, read-out: cancer cell growth inhibition, GI50. The method, boiled down:
as §1

The test system of data set [4] is SK-OV-3 human ovary ascites epithelial adenocarcinoma cells. The data set can be described thus: MTT cell toxicity assay. The class given is cell-based. The note with it: Homo sapiens, SK-OV-3, 72 h, read-out: cancer cell growth inhibition, GI50. An outline of the steps:
as §1

Data set [5] has as its system PC-3 human prostate epithelial adenocarcinoma grade IV cells. The data set can be described thus: MTT cell toxicity assay. In kind it is cell-based. To be noted: Homo sapiens, 72 h, read-out: cancer cell growth inhibition, GI50. The method, boiled down:
as §1

Data set [6] has as its system DU145 human prostate epithelial carcinoma cells. The data set can be described thus: MTT cell toxicity assay. The class given is cell-based. To be noted: Homo sapiens, DU-145, 72 h, read-out: cancer cell growth inhibition, GI50. An outline of the steps: as §1
The subject of data set [7] is T-47D human breast carcinoma cells. The data set is described as follows: MTT cell toxicity assay. The class given is cell-based. The note with it: for GI50: Homo sapiens, T47D, 72 h, read-out: cancer cell growth inhibition, GI50. An outline of the steps: as §1
Data set [8] has as its system HCT-116 human colon epithelial colorectal carcinoma cells. The data set can be described thus: Click-iT-EdU Alexa Fluor 488 cell proliferation assay. In kind it is cell-based. The note with it: Homo sapiens, HCT-116, 72 h, read-out: DNA synthesis inhibition, GI50. The method, boiled down:
(§2)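 Cells were seeded at 800/well in medium with 10% FBS under 5% CO2. HCT-116 grew in McCoy's 5a and T-47D in RPMI-1640 + insulin 0.2 Units/mL. Test compound came from DMSO stocks, with tubercidin as positive control. After 72 h, EdU was added for 2.5 h at 37 °C. Cells were fixed in 4% paraformaldehyde (30 min, RT) and stained with Hoechst 33342. Click-iT Alexa Fluor 488 reaction ran 1 h at RT in the dark. Plates were read by high-content imaging; value from sigmoidal fit.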

The subject of data set [9] is T-47D human breast carcinoma cells. Described as above. The class given is cell-based. The note with it: for GI50: Homo sapiens, T47D, 72 h, read-out: DNA synthesis inhibition, GI50. An outline of the steps:
as §2

Data set [10] relates to panel of 60 human cancer cell lines. The data set is described as follows: NCI60 screen, SRB assay, panel mean. In kind it is cell-based. To be noted: single-dose inhibition of cell growth at 10 μM. An outline of the steps:
(§3)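 Tested on the 60-line human cancer panel by sulforhodamine B assay. The dye binds cell protein under mildly acidic conditions and is extracted with basic medium; bound dye is taken as a proxy for cell mass. A single-dose test at 10 μM gives % growth inhibition; a five-dose test gives GI50.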
For orientation: Sulforhodamine B stains cellular protein and so reports cell mass.

A further data set deals with MDA-MB-435. The data set is described as follows: NCI60 SRB screen. The class given is cell-based. To be noted: Homo sapiens, MDA-MB-435, read-out: growth inhibition. An outline of the steps:
as §3

A further data set has as its system A498. The data set is described as follows: NCI60 SRB screen. The class given is cell-based. The note with it: Homo sapiens, A498, read-out: growth inhibition. An outline of the steps: as §3
In data set [11] the test system is MCF-7 human breast carcinoma cells. To be noted: ref [30]; cited from earlier work.
Data set [12] relates to Caco-2 colon adenocarcinoma cells. To be noted: read-out: IC50, growth suppression; 24 h treatment; ref [9]; cited from earlier work.
Data set [13] concerns panel of 60 human cancer cell lines. The note with it: read-out: NCI60 screen mean GI50; SRB assay; ref NCI60 screen data, NSC 115712; cited from earlier work.

Broadly, the GI50 is the concentration that inhibits growth by half. As a reminder, the inhibition is the percentage by which the read-out fell short of the control. As a reminder, the IC50 is the concentration needed to halve the response being measured.

SMILES strings stand for the structures.

Regarding `COc1cc(CCC[P+](c2ccccc2)(c2ccccc2)c2ccccc2)c(OC)c(OC)c1OC.[I-]` [7d, [3-(2,3,4,5-Tetramethoxyphenyl)propyl](triphenyl)phosphonium Iodide], the concentration for 50% growth inhibition (GI50) came out at 17900 ± 360 nM in data set [1]; 218 ± 24 nM in data set [2]; 2350 ± 240 nM in data set [3]; 21600 ± 1530 nM in [4]; 3880 ± 550 nM in data set [5]; 8130 ± 150 nM in [6]. In addition, the GI50 in data set [7] worked out at 500 ± 70 nM; in data set [8], 681 ± 90 nM; in data set [9] it was 613 ± 25 nM. Further, the “times more potent than PrTPP” value in data set [7] (T-47D, MTT test) was 4.8 times; in data set [9] (T-47D, Click-iT-EdU test) it was 5.6 times. Also, the “NCI60 screen mean GI, %” value in data set [10] is listed as 32.9%. The inhibition at 10 µM in the data set with MDA-MB-435 and in the data set on A498 was approximately 100% throughout.
As for `CCCCCCCCCCCC[P+](c1ccccc1)(c1ccccc1)c1ccccc1` [dodecyl-TPP], the concentration exhibiting cytotoxicity in data set [11] is listed as 250 nM.
`C=CCc1cc(OC)c2c(c1)OCO2` [1c, myristicin]: the GI50 in data set [1], in data set [2], in data set [3], in data set [4], in data set [5] and in data set [6] was more than 250000 nM throughout. Also, the GI50 in [7] is 113000 ± 12400 nM; in data set [8], more than 250000 nM; in data set [9] it was more than 250000 nM. Further, the IC50 in [12] was 760000 nM.
Turning to `Nc1ncnc2c1ccn2[C@@H]1O[C@H](CO)[C@@H](O)[C@H]1O` [tubercidin, Tubercidin, reference compound], the GI50 is 44 ± 3 nM in data set [1]; 80 ± 4 nM in data set [2]; 43 ± 4 nM in data set [3]; 131 ± 2 nM in [4]; 76 ± 1 nM in data set [5]; 256 ± 90 nM in data set [6]. For the same molecule, the GI50 is 13 ± 1 nM in data set [7], 30.7 ± 2 nM in data set [8], 44 ± 6 nM in [9] and 331 nM in data set [13].
